The text below walks through data of ChEMBL document CHEMBL1268915, “Optimization of a series of dipeptides with a P3 threonine residue as non-covalent inhibitors of the chymotrypsin-like activity of the human 20S proteasome” (Bioorg Med Chem Lett, 2010).

The term inhibition denotes the relative decrease from the control value, in per cent. For orientation: IC50 means the concentration needed to halve the response being measured.

The subject of data set [1] is HEK293. Briefly: (§1) Inhibition of TNF-alpha-induced NF-kappaB activation in human HEK293 cells after 3 hrs by luciferase reporter gene assay. It counts as cell-based. More on the design: concentration or dose not given beside the values. Particulars: dose or concentration not given here. The gist of the method:
(§2)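 NF-κB-luciferase reporter in HEK293 cells (10,000 per well). Cells were pre-incubated with compound for 1 h, then stimulated with 10 ng/ml TNF-α for 3 h with compound still present. IC50 and percentage inhibition were reported as means of at least three independent experiments.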
Background: Reporter assays use an easily measured gene product as a stand-in for the process of interest.

Data set [2] in a line: as §1. It counts as cell-based. Particulars: HEK293, 3 h. Put shortly: as §2
For data set [3], the target named is T1, Coagulation factor XII (Homo sapiens) (UniProt P00748).
T1 sequence (whole entry): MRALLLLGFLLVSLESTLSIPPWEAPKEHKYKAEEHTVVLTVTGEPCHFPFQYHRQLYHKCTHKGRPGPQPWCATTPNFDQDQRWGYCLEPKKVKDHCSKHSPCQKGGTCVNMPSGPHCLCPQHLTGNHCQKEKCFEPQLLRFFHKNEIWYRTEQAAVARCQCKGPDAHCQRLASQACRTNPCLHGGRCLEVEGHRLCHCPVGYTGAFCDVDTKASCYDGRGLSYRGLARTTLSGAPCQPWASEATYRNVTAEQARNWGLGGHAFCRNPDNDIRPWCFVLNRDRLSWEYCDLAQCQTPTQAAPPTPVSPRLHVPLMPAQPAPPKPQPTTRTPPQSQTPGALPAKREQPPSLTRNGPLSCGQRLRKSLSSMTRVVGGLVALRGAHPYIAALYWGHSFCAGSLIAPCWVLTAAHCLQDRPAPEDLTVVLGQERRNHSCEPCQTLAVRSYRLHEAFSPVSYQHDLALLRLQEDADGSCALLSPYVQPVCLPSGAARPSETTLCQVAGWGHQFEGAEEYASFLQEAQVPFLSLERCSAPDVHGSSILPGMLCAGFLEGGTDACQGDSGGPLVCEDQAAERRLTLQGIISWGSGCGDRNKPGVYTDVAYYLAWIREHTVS
Briefly: Inhibition of human coagulation factor beta 12a at 100 uM.

Data set [4] is filed under the species Homo sapiens. Briefly: Inhibition of human chymotrypsin at 100 uM.
In data set [5] the target is T2, Calpain-1 catalytic subunit (Homo sapiens) (UniProt P07384).
T2 sequence (whole entry): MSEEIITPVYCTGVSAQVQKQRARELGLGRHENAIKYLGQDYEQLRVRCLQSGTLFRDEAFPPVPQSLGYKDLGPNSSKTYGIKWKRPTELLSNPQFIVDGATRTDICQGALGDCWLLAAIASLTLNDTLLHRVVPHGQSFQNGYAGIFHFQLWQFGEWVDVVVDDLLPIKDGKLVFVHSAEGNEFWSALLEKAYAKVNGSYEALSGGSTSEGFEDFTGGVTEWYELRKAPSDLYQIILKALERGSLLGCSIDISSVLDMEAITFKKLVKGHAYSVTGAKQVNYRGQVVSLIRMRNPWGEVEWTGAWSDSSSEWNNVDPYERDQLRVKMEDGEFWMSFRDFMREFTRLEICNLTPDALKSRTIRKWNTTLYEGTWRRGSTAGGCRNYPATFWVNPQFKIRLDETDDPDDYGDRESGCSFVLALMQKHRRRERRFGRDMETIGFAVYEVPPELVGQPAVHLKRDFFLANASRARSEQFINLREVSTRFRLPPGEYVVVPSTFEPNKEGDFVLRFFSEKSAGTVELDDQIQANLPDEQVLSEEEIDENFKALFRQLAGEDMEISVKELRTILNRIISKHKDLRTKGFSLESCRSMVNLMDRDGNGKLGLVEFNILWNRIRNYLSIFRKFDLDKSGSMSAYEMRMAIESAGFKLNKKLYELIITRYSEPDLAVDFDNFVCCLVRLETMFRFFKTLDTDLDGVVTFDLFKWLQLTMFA
Briefly: Inhibition of human calpain 1 at 100 uM.

Data set [6] addresses Tissue-type plasminogen activator (Homo sapiens) (UniProt P00750). As to the kind of experiment: Inhibition of tissue plasminogen activator at 100 uM.
A short description of data set [7]: Inhibition of chymotrypsin-like activity of human 20s proteasome beta2 subunit in human erythrocyte assessed as hydrolysis of Ac-WLA-AMC fluorogenic substrate.
For data set [8], the target named is Plasminogen (Homo sapiens) (UniProt P00747). As to the kind of experiment: Inhibition of human plasmin at 100 uM.
Data set [9] concerns the target Prothrombin (Homo sapiens) (UniProt P00734). As to the kind of experiment: Inhibition of human thrombin at 100 uM.
Data set [10] addresses Procathepsin L (Homo sapiens) (UniProt P07711). As to the kind of experiment: Inhibition of human cathepsin L at 100uM.
The nature of data set [11]: Cytotoxicity against human Calu6 cells assessed as cellular ATP level after 72 hrs by luminescence-based ATPlite assay. The format is cell-based, Calu-6. Particulars: read-out: LC50. Put shortly:
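Calu6 cells, 2000 per well, incubated with compound for 72 h. Viability read as cellular ATP by luminescence (ATPlite). Values are means of at least three independent experiments.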
A general note: In ATP-based viability assays light output follows the ATP content of the culture.

Data set [12] in a line: Inhibition of chymotrypsin-like activity of human 20s proteasome beta5 subunit in human erythrocyte assessed as hydrolysis of Ac-WLA-AMC fluorogenic substrate.
The species entered for data set [13] is Homo sapiens. Briefly: Inhibition of human elastase at 100 uM.
Data set [14] addresses Cathepsin B (Homo sapiens) (UniProt P07858). Briefly: Inhibition of human cathepsin B at 100uM.
Data set [15] is described as follows: Inhibition of chymotrypsin-like activity of human 20s proteasome beta-1 subunit in human erythrocyte assessed as hydrolysis of Ac-WLA-AMC fluorogenic substrate.
Data set [16] addresses Trypsin (Homo sapiens) (UniProt P07477+P07478+P35030). As to the kind of experiment: Inhibition of human trypsin at 100 uM. It counts as protein assay.

Molecules are shown by their SMILES. The source made the active and inactive calls. The rule behind the calls is not given here. A value given as a limit tells only on which side of the number the result lay.

Plasminogen (Homo sapiens), sequence (P00747 97-580 limits assumed): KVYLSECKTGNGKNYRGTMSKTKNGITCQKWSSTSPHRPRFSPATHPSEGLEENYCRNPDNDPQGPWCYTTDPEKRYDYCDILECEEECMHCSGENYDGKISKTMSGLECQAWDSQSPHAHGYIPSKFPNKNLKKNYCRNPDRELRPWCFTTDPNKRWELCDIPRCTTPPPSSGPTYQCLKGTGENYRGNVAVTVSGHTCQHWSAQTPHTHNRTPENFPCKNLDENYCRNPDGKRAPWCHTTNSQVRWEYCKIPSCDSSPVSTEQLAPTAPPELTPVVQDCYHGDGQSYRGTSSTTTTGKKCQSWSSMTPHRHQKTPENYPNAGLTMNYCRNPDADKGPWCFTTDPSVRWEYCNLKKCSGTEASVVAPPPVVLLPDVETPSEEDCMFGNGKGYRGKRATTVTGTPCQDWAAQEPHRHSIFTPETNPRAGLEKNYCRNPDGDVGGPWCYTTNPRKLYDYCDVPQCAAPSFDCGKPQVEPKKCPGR
Plasminogen (Homo sapiens), sequence (P00747 581-810 limits assumed): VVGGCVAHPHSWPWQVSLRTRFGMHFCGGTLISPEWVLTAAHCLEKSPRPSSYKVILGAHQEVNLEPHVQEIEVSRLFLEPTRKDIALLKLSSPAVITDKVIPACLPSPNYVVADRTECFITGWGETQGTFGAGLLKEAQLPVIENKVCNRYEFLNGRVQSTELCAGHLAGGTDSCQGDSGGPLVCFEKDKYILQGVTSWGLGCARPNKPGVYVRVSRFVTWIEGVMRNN
Procathepsin L (Homo sapiens), sequence (P07711 114-333 limits assumed): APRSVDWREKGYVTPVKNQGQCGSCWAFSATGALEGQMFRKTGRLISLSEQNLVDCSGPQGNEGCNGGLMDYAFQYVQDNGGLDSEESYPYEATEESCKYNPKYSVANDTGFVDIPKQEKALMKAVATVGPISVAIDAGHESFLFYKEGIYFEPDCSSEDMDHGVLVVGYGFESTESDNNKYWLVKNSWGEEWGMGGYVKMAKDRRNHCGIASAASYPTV
Tissue-type plasminogen activator (Homo sapiens), sequence (P00750 36-562 limits assumed): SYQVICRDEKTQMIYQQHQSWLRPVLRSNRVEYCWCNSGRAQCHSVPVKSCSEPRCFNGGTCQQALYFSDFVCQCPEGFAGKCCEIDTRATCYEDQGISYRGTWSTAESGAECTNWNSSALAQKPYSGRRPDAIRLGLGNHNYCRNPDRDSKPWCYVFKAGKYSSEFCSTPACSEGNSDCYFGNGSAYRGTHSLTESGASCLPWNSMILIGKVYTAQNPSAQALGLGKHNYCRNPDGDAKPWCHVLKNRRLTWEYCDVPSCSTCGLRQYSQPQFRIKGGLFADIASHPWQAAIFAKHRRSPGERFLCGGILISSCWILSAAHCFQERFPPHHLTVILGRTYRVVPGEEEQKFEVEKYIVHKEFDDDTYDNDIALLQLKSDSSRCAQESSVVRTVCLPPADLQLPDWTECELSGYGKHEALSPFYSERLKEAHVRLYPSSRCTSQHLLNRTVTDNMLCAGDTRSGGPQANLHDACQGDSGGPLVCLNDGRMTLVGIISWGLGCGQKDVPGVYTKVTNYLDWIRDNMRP

`CCNC(=O)[C@H](CCc1ccccc1)NC(=O)[C@@H](NC(=O)c1ccc(OCc2ccccc2)cc1)[C@@H](C)O` returned an inhibition in data set [1] of 98%. Further, the IC50 in [2] was 2600 nM; in [7] it was above 20000 nM; in data set [12], 440 nM; in [15] it was above 20000 nM. Also, the inhibition entry in data set [3], in data set [4], in data set [5], in [6], in data set [8] and in data set [9] was “Active” each time. In addition, the inhibition result in data set [10], in [13], in data set [14] and in [16] was “Active” in each case. Besides, in data set [11], the CC50 at 72 h came out at 5100 nM.
Compound `COc1ccc2c(c1)C(CC(=O)N[C@H](C(=O)N[C@@H](CCc1ccccc1)C(=O)NCc1ccc(C)cc1)[C@@H](C)O)CC2=O` (stereo partly drawn) yielded an inhibition in data set [1] of 89%. Also, the IC50 in data set [2] is 320 nM; in data set [7], above 20000 nM; in [12] it was 25 nM; in [15] it was above 20000 nM. Moreover, the inhibition result in data set [3], in data set [4], in data set [5], in [6], in data set [8] and in [9] was “Active” in each case. For the same compound, the inhibition entry in data set [10], in data set [13], in data set [14] and in data set [16] was “Active” in each case. In data set [11], the CC50 at 72 h amounted to 1200 nM.
With `Cc1ccc(CNC(=O)[C@H](CCc2ccccc2)NC(=O)[C@H](CCc2ccccc2)NC(=O)[C@H](CCc2ccccc2)NC(=O)c2cnc(C)cn2)cc1`, the inhibition in data set [1] came out at 79%. Further, the IC50 in data set [2] was 47 nM; in data set [7], above 20000 nM; in data set [12], 16 nM; in data set [15], above 20000 nM. Also, the inhibition result in data set [3], in data set [4], in data set [5], in data set [6], in data set [8] and in data set [9] was “Active” in each case. Moreover, the inhibition entry in data set [10], in [13], in data set [14] and in data set [16] was “Active” throughout. Besides, in data set [11], the CC50 at 72 h stood at 140 nM.
In the case of `C[C@@H](O)[C@H](NC(=O)c1ccc(OCc2ccccc2)cc1)C(=O)N[C@@H](CCc1ccccc1)C(=O)N(C)Cc1ccccc1`, the inhibition in data set [1] is 86%. Further, the IC50 in [2] was 4400 nM; in data set [7] it was above 20000 nM; in data set [12], 9100 nM; in data set [15], above 20000 nM. For the same compound, the inhibition result in [3], in data set [4], in data set [5], in [6], in data set [8] and in data set [9] was “Active” throughout. Further, the inhibition result in [10], in data set [13], in data set [14] and in data set [16] was “Active” throughout. Besides, in [11], the CC50 at 72 h is 6600 nM.
For `Cc1ccc(CNC(=O)[C@H](CCc2ccccc2)NC(=O)[C@@H](NCc2ccc(OCc3ccccc3)cc2)[C@@H](C)O)cc1`, the inhibition in data set [1] was found to be 37%. For the same compound, the IC50 is above 50000 nM in [2], above 20000 nM in data set [7], 3100 nM in data set [12] and above 20000 nM in [15]. Also, the inhibition entry in data set [3], in [4], in [5], in data set [6], in data set [8] and in data set [9] was “Active” each time. Besides, the inhibition entry in [10], in data set [13], in data set [14] and in data set [16] was “Active” in each case. Further, the CC50 at 72 h in [11] is 14000 nM.
Consider `C=CCNC(=O)[C@H](CCc1ccccc1)NC(=O)[C@@H](NC(=O)c1ccc(OCc2ccccc2)cc1)[C@@H](C)O`, for which the inhibition in [1] was determined as 99%. For the same compound, the IC50 was 880 nM in data set [2], above 20000 nM in data set [7], 100 nM in data set [12] and above 20000 nM in data set [15]. Further, the inhibition entry in [3], in data set [4], in [5], in data set [6], in data set [8] and in [9] was “Active” in each case. Further, the inhibition entry in data set [10], in [13], in data set [14] and in data set [16] was “Active” in each case. Also, in data set [11], the CC50 at 72 h is 2800 nM.
In turn, `Cc1ccc(CNC(=O)[C@H](CCc2ccccc2)NC(=O)[C@@H](NC(=O)c2ccc(OCc3ccccc3)cc2)[C@@H](C)O)cc1` returned an inhibition in [1] of 81%. Besides, the IC50 is 120 nM in data set [2], above 20000 nM in data set [7], 20 nM in data set [12] and above 20000 nM in data set [15]. In addition, the inhibition entry in data set [3], in [4], in data set [5], in [6], in data set [8] and in data set [9] was “Active” in each case. Besides, the inhibition entry in data set [10], in data set [13], in data set [14] and in [16] was “Active” each time. Further, in [11], the CC50 at 72 h came to 380 nM.
As to `Cc1ccc(CNC(=O)[C@H](CCc2ccccc2)NC(=O)[C@@H](NC(=O)CCc2ccccc2C)[C@@H](C)O)cc1`, in data set [1], the inhibition came to 80%. Moreover, the IC50 was 690 nM in [2], above 20000 nM in data set [7], 120 nM in data set [12] and above 20000 nM in data set [15]. Moreover, the inhibition entry in data set [3], in data set [4], in data set [5], in data set [6], in [8] and in [9] was “Active” in each case. Besides, the inhibition result in data set [10], in [13], in data set [14] and in data set [16] was “Active” each time. For the same compound, the CC50 at 72 h in data set [11] came out at 2300 nM.
